# Experimental data published in ChEMBL document CHEMBL4382192, “Discovery of a potent dual ALK and EGFR T790M inhibitor” (Eur J Med Chem, 2017).
# Key:
# [1] = test system: Tyrosine-protein kinase ABL1 (Homo sapiens), P00519 [T315I]; assay: Binding affinity to human non-phosphorylated ABL1 T315I mutant (S229 to K512 residues) expressed in mammalian expression system assessed as residual binding level at 1 uM by Kinomescan method relative to control
# Method in brief: (§1)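 Kinome-wide selectivity panel run by the KINOMEscan method, with the test compound at a single concentration of 1 μM. Wild-type and mutant kinases were profiled in the same screen.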
# [2] = target: Serine/threonine-protein kinase BRSK2 (Homo sapiens) (UniProt Q8IWQ3); assay: Binding affinity to wild-type human full length BRSK2 (M1 to L674 residues) expressed in bacterial expression system assessed as residual binding level at 1 uM by Kinomescan method relative to control
# [3] = target: Calcium/calmodulin-dependent protein kinase kinase 2 (Homo sapiens) (UniProt Q96RR4); assay: Binding affinity to wild-type human partial length CAMKK2 (D65 to V471 residues) expressed in bacterial expression system assessed as residual binding level at 1 uM by Kinomescan method relative to control
# [4] = target: Cyclin-dependent kinase 4/cyclin D1 (Homo sapiens) (UniProt P11802+P24385); assay: Binding affinity to wild-type human full length CDK4/cyclinD1 (M1 to E303 residues) expressed in mammalian expression system assessed as residual binding level at 1 uM by Kinomescan method relative to control
# [5] = target: Casein kinase I isoform alpha-like (Homo sapiens) (UniProt Q8N752); assay: Binding affinity to wild-type human full length CSNK1A1L (M1 to N337 residues) expressed in bacterial expression system assessed as residual binding level at 1 uM by Kinomescan method relative to control
# [6] = target: Megakaryocyte-associated tyrosine-protein kinase (Homo sapiens) (UniProt P42679); assay: Binding affinity to wild-type human full length CTK (M43 to P508 residues) expressed in mammalian expression system assessed as residual binding level at 1 uM by Kinomescan method relative to control
# [7] = target: Death-associated protein kinase 3 (Homo sapiens) (UniProt O43293); assay: Binding affinity to wild-type human partial length DAPK3 (M1 to A277 residues) expressed in bacterial expression system assessed as residual binding level at 1 uM by Kinomescan method relative to control
# [8] = target: Fibroblast growth factor receptor 3 (Homo sapiens) (UniProt P22607); assay: Binding affinity to wild-type human partial length FGFR3 (R442 to S771 residues) expressed in bacterial expression system assessed as residual binding level at 1 uM by Kinomescan method relative to control
# [9] = test system: Receptor-type tyrosine-protein kinase FLT3 (Homo sapiens), P36888 [R834Q]; assay: Binding affinity to human partial length FLT3 R834Q mutant (V592 to Y969 residues) expressed in mammalian expression system assessed as residual binding level at 1 uM by Kinomescan method relative to control; method in brief: as §1
# [10] = test system: eIF-2-alpha kinase GCN2 (Homo sapiens), Q9P2K8 [S808G]; assay: Binding affinity to wild-type human partial length GCN2 kinase domain 2 (R585 to T1018 residues) S808G mutant expressed in bacterial expression system assessed as residual binding level at 1 uM by Kinomescan method relative to control
# [11] = target: Interleukin-1 receptor-associated kinase 4 (Homo sapiens) (UniProt Q9NWZ3); assay: Binding affinity to wild-type human partial length IRAK4 (M1 to S460 residues) expressed in mammalian expression system assessed as residual binding level at 1 uM by Kinomescan method relative to control
# [12] = target: Tyrosine-protein kinase JAK1 (Homo sapiens) (UniProt P23458); assay: Binding affinity to wild-type human partial length JAK1 JH1 catalytic domain (V856 to K1154 residues) expressed in bacterial expression system assessed as residual binding level at 1 uM by Kinomescan method relative to control
# [13] = target: Mast/stem cell growth factor receptor Kit (Homo sapiens) (UniProt P10721); assay: Binding affinity to wild-type human partial length autoinhibited KIT (Y545 to D952 residues) expressed in mammalian expression system assessed as residual binding level at 1 uM by Kinomescan method relative to control
# [14] = target: LIM domain kinase 1 (Homo sapiens) (UniProt P53667); assay: Binding affinity to wild-type human full length LIMK1 (M1 to D647 residues) expressed in bacterial expression system assessed as residual binding level at 1 uM by Kinomescan method relative to control
# Method in brief: (§2)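 Single-point kinome-wide KINOMEscan binding panel, test compound at 1 μM, run by the provider's standard protocol.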
# [15] = target: Serine/threonine-protein kinase 3 (Homo sapiens) (UniProt Q13188); assay: Binding affinity to wild-type human partial length MST2 (D17 to E318 residues) expressed in bacterial expression system assessed as residual binding level at 1 uM by Kinomescan method relative to control
# [16] = target: Myosin light chain kinase family member 4 (Homo sapiens) (UniProt Q86YV6); assay: Binding affinity to wild-type human partial length MYLK4 (V79 to S380 residues) expressed in bacterial expression system assessed as residual binding level at 1 uM by Kinomescan method relative to control
# [17] = target: Serine/threonine-protein kinase Nek3 (Homo sapiens) (UniProt P51956); assay: Binding affinity to wild-type human full length NEK3 (M1 to R506 residues) expressed in mammalian expression system assessed as residual binding level at 1 uM by Kinomescan method relative to control; method in brief: as §2
# [18] = test system: Phosphatidylinositol 4,5-bisphosphate 3-kinase catalytic subunit alpha isoform (Homo sapiens), P42336 [E542K]; assay: Binding affinity to human partial length PIK3CA E542K mutant (R108 to N1068 residues) expressed in mammalian expression system assessed as residual binding level at 1 uM by Kinomescan method relative to control
# [19] = target: cAMP-dependent protein kinase catalytic subunit beta (Homo sapiens) (UniProt P22694); assay: Binding affinity to wild-type human full length PKAC-beta (M1 to F351 residues) expressed in bacterial expression system assessed as residual binding level at 1 uM by Kinomescan method relative to control; method in brief: as §2
# [20] = target: Serine/threonine-protein kinase PRP4 homolog (Homo sapiens) (UniProt Q13523); assay: Binding affinity to wild-type human partial length PRP4 (D657 to I1007 residues) expressed in bacterial expression system assessed as residual binding level at 1 uM by Kinomescan method relative to control
# [21] = target: SRSF protein kinase 3 (Homo sapiens) (UniProt Q9UPE1); assay: Binding affinity to wild-type human partial length SRPK3 (P41 to P567 residues) expressed in bacterial expression system assessed as residual binding level at 1 uM by Kinomescan method relative to control
# [22] = target: STE20/SPS1-related proline-alanine-rich protein kinase (Homo sapiens) (UniProt Q9UEW8); assay: Binding affinity to wild-type human partial length STK39 (P43 to I357 residues) expressed in mammalian expression system assessed as residual binding level at 1 uM by Kinomescan method relative to control
# [23] = target: Wee1-like protein kinase (Homo sapiens) (UniProt P30291); assay: Binding affinity to wild-type human partial length WEE1 (M291 to K575 residues) expressed in bacterial expression system assessed as residual binding level at 1 uM by Kinomescan method relative to control
# Tyrosine-protein kinase JAK1 (Homo sapiens), sequence (P23458 whole entry, the tested form may be a part): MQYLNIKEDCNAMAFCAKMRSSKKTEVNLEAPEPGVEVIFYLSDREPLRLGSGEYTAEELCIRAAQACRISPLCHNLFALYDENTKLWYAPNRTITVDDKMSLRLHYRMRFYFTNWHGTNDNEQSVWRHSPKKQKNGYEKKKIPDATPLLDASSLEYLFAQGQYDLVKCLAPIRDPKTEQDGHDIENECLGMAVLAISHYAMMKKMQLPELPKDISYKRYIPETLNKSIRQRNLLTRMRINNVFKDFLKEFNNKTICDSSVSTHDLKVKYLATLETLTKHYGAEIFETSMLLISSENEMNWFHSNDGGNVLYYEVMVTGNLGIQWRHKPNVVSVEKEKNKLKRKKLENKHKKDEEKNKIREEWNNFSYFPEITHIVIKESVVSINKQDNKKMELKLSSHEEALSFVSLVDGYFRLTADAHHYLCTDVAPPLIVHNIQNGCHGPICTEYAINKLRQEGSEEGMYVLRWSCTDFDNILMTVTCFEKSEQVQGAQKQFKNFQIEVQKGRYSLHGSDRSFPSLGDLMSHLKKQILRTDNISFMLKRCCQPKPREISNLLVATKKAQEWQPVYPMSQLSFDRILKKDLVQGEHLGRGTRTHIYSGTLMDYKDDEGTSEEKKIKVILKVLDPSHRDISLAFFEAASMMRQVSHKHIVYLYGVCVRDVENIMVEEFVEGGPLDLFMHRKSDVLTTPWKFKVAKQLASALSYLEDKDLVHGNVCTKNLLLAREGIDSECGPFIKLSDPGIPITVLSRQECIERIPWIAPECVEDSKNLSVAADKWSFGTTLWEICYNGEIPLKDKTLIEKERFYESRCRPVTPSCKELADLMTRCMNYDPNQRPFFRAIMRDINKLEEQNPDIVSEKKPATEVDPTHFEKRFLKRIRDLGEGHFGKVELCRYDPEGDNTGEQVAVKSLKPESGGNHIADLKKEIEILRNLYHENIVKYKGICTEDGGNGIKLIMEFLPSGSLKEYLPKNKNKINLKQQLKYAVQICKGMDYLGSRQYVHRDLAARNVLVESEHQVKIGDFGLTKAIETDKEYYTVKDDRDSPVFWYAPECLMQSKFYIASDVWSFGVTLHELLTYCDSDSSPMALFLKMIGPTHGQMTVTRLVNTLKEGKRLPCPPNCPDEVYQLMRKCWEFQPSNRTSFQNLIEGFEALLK
# Calcium/calmodulin-dependent protein kinase kinase 2 (Homo sapiens), sequence (Q96RR4 2-588 limits assumed): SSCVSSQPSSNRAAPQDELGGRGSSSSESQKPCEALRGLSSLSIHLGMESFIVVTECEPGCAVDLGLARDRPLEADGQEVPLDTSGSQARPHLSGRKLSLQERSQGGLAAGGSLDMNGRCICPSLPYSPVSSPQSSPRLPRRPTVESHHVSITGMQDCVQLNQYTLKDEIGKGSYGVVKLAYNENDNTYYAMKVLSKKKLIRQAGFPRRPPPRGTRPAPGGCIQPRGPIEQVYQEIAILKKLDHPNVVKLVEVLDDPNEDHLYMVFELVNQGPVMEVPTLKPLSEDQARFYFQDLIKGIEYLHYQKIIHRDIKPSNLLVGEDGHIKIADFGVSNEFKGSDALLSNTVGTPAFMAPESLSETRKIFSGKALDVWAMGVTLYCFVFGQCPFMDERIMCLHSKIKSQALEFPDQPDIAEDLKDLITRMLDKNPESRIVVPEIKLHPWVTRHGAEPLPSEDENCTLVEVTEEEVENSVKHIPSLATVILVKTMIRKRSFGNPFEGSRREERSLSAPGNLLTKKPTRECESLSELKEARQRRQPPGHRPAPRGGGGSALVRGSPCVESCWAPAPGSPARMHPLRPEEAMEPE
# Phosphatidylinositol 4,5-bisphosphate 3-kinase catalytic subunit alpha isoform (Homo sapiens), P42336 [E542K], sequence (P42336 whole entry E542K, the tested form may be a part, canonical isoform): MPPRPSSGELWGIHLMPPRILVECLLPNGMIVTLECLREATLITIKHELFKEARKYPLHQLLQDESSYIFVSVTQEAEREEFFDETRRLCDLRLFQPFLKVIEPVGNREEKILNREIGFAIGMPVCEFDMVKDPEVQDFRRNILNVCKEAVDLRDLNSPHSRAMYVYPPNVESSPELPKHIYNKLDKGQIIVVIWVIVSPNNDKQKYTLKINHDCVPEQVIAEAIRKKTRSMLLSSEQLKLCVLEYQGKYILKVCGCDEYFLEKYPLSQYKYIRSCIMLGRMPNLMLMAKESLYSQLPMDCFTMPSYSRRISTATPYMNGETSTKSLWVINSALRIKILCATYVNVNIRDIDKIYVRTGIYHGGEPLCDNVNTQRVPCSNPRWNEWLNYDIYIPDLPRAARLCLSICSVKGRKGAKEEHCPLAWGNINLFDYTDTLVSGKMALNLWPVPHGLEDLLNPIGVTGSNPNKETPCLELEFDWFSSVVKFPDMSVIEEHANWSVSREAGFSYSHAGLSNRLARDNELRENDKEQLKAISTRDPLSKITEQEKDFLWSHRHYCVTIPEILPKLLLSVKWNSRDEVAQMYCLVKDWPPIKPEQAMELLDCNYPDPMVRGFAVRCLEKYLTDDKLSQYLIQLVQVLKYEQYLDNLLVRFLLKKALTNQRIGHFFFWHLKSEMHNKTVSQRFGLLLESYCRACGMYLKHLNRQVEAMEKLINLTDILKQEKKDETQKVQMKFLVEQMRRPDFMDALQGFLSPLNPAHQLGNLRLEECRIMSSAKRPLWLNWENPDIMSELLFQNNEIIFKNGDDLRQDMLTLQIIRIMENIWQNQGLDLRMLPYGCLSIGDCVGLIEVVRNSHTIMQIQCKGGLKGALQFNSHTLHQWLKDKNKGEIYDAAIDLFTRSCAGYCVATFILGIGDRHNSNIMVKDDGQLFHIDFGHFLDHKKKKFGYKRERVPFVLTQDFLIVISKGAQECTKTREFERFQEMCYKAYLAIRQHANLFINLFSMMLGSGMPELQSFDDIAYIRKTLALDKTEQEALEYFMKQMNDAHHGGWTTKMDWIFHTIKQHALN
# Mast/stem cell growth factor receptor Kit (Homo sapiens), sequence (P10721 whole entry, the tested form may be a part): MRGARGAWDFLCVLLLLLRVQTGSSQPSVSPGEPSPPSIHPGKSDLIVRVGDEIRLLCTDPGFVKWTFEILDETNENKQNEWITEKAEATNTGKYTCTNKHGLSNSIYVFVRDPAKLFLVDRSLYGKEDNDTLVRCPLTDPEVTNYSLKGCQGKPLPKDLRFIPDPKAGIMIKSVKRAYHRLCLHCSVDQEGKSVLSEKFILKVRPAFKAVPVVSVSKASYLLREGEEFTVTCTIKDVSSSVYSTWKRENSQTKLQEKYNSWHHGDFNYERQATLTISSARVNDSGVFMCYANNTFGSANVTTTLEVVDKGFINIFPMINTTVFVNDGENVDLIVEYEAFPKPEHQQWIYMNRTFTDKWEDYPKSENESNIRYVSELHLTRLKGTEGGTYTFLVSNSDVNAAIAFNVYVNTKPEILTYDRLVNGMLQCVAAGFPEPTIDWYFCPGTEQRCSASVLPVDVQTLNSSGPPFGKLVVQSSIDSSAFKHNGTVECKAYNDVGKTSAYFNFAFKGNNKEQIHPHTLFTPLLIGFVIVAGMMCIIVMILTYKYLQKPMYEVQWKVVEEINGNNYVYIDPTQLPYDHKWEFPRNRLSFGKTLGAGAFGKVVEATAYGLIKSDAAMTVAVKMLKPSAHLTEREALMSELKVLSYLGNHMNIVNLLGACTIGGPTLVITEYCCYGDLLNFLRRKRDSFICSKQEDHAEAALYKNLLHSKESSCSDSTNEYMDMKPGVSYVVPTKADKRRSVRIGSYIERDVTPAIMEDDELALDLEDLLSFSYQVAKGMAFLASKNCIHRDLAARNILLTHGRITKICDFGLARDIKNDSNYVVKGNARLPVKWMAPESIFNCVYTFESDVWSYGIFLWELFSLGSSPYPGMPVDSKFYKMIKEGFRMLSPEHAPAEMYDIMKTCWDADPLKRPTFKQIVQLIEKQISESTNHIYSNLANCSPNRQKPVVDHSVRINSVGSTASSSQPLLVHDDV
# Death-associated protein kinase 3 (Homo sapiens), sequence (O43293 whole entry, looked up, the tested form may be a part): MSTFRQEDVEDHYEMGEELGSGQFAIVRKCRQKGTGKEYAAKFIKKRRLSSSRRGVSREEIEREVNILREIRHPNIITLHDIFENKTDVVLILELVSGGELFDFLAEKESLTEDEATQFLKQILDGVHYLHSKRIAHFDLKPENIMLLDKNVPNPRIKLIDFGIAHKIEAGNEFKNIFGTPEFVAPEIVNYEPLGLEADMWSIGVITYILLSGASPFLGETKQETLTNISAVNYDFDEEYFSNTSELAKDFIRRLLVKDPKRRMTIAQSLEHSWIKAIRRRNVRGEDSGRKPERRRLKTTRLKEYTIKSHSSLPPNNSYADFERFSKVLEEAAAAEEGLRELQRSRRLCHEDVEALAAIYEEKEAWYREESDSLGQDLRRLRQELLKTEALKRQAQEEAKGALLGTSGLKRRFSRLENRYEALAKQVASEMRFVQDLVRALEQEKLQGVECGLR
# LIM domain kinase 1 (Homo sapiens), sequence (P53667 whole entry, looked up, the tested form may be a part): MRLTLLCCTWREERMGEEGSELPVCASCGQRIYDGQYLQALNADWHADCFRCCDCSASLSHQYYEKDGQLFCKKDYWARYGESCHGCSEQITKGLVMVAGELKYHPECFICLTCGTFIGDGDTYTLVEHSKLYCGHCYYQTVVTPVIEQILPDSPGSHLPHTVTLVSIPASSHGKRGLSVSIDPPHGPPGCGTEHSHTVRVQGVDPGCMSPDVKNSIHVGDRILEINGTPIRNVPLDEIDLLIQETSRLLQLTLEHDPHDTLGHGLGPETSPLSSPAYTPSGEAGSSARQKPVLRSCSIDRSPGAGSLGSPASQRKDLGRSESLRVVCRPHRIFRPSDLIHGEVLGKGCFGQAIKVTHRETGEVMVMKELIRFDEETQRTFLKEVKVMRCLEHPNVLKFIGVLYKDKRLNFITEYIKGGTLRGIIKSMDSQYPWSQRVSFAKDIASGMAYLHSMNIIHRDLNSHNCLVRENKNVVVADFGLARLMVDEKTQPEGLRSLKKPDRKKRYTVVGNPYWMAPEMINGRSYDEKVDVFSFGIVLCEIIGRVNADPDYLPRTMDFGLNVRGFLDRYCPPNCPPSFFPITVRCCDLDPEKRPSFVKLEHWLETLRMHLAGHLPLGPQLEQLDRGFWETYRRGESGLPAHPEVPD
smiles,measurement,setting,value
C=CC(=O)Nc1cc(Nc2ncc(Cl)c(Nc3ccccc3S(=O)(=O)C(C)C)n2)c(OC)cc1N(C)CCN(C)C,Activity,[1],0.9%
same,Activity,[2],49%
same,Activity,[3],1.6%
same,Activity,[4],94%
same,Activity,[5],86%
same,Activity,[6],98%
same,Activity,[7],39%
same,Activity,[8],19%
same,Activity,[9],26%
same,Activity,[10],91%
same,Activity,[11],96%
same,Activity,[12],78%
same,Activity,[13],66%
same,Activity,[14],87%
same,Activity,[15],56%
same,Activity,[16],98%
same,Activity,[17],67%
same,Activity,[18],72%
same,Activity,[19],99%
same,Activity,[20],82%
same,Activity,[21],77%
same,Activity,[22],20%
same,Activity,[23],94%
